Measured values: ChEMBL document CHEMBL4359864, “The synthesis and in vitro biological evaluation of novel fluorinated tetrahydrobenzo[j]phenanthridine-7,12-diones against Mycobacterium tuberculosis” (Eur J Med Chem, 2019)
≈ marks a conversion by molar mass, not a printed value.

Tests used:
[1] = Cytotoxicity against mouse J774A.1 cells assessed as reduction in cell viability incubated for 24 hrs by neutral red uptake assay; format: cell-based, J774.A1
Procedure, shortened: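 J774A.1 cells in DMEM + 10% iFCS, 37°C, 5% CO2, seeded at 40.000 cells/well and left overnight. Twofold dilutions from 128 µM final; 24 h exposure. Neutral red uptake for 3 h, dye extracted with 1:1 ethanol/acetic acid, OD read at 530 nm (reference 620 nm). CC50 = 50% reduction in uptake; mean of triplicates.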

[2] = molecular target: T1, CYP450 (Homo sapiens, UniProt P04798+P05177+P05181+P08684+P10632+P10635+P11509+P11712+P13584+P20813+P20815+P20853+P24462+P24903+P33260+P33261+P51589+P78329+P98187+Q02928+Q08477+Q16678+Q16696+Q5TCH4+Q6VVX0+Q7Z449+Q8TAV3+Q96SQ9+Q9HB55); assay: Microsomal stability in human liver microsomes assessed as CYP450-mediated metabolism by measuring compound remaining at 5 uM and measured for 60 mins in presence of NADPH by UPLC-MS/MS analysis (reference value: 100%); format: ADME; details: read-out: Stability
Procedure, shortened: (§1)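 Compound at 5 µM with 0.5 mg/mL liver microsomes in PBS. Phase I was started with 1 mM NADPH; phase II used 2 mM UDPGA. Diclofenac served as reference. Samples taken at 0, 15, 30 and 60 min were quenched in ice-cold acetonitrile, centrifuged at 4°C and analysed by LC-MS. Mean of at least two replicates ± SD.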

[3] = test system: Mycobacterium tuberculosis; assay: Antimycobacterial activity against Mycobacterium tuberculosis H37Ra lux incubated for 7 days by luminometric assay; format: functional, organism-based; details: 168 h
Procedure, shortened: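 Twofold serial dilutions in 7H9/OADC/glycerol, in triplicate, inoculated with a suspension of 10.000 RLU per mL. After 7 days, n-decanal (1% v/v in ethanol) was added and luminescence read. IC50 and MIC (90% growth reduction) were derived from the mean of triplicates.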

[4] = Antimycobacterial activity against Mycobacterium avium subsp. avium ATCC 25291 by resazurin dye based fluorimetric assay; format: functional
Procedure, shortened: (§2)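 Resazurin microtiter method as for the bacterial panel. Mycobacteria grown in 7H9 with 10% OADC and 0.5% glycerol; for BCG, 0.05% Tween 80 replaced the glycerol. Cultures were sonicated and needle-passed to single cells. Incubation at 37°C, or 32°C for M. marinum. Fluorescence read at ex 550/em 590 nm; mean of triplicates.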

[5] = test system: UGT; assay: Microsomal stability in mouse liver microsomes assessed as UGT-mediated metabolism by measuring compound remaining at 5 uM and measured for 30 mins in presence of UDPGA by UPLC-MS/MS analysis (reference value: 100%); format: ADME; details: read-out: Stability; procedure, shortened: as §1
[6] = molecular target: T1, CYP450; assay: Microsomal stability in human liver microsomes assessed as CYP450-mediated metabolism by measuring compound remaining at 5 uM and measured for 15 mins in presence of NADPH by UPLC-MS/MS analysis (reference value: 100%); format: ADME; details: read-out: Stability; procedure, shortened: as §1
[7] = test system: CYP450; assay: Microsomal stability in mouse liver microsomes assessed as CYP450-mediated metabolism by measuring compound remaining at 5 uM and measured for 15 mins in presence of NADPH by UPLC-MS/MS analysis (reference value: 100%); format: ADME; details: read-out: Stability; procedure, shortened: as §1
[8] = test system: Pseudomonas aeruginosa; assay: Antibacterial activity against Pseudomonas aeruginosa ATCC 9027 incubated for 24 hrs by resazurin dye based fluorimetric assay; format: functional, organism-based; details: ATCC 9027, 24 h
Procedure, shortened: (§3)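 Resazurin microtiter assay: compounds from 10 mM DMSO stock, twofold serial dilutions from 64 µM final in growth medium, in triplicate. Inoculum from frozen glycerol stocks. Exposure 24 h, or 7 days for Mtb H37Ra (7H9 + 0.5% glycerol + 10% OADC). Then 0.01% resazurin was added and plates were incubated at 37°C until pink. Fluorescence read at ex 550/em 590 nm; mean of triplicates.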

[9] = molecular target: T2, UGT (Homo sapiens, UniProt O60656+O75310+O75795+P06133+P0DTE4+P0DTE5+P16662+P19224+P22309+P22310+P35503+P35504+P36537+P54855+Q6UWM9+Q9BY64+Q9HAW7+Q9HAW8+Q9HAW9); assay: Microsomal stability in human liver microsomes assessed as UGT-mediated metabolism by measuring compound remaining at 5 uM and measured for 30 mins in presence of UDPGA by UPLC-MS/MS analysis (reference value: 100%); format: ADME; details: read-out: Stability; procedure, shortened: as §1
[10] = molecular target: T1, CYP450; assay: Microsomal stability in human liver microsomes assessed as CYP450-mediated metabolism by measuring compound remaining at 5 uM and measured for 30 mins in presence of NADPH by UPLC-MS/MS analysis (reference value: 100%); format: ADME; details: read-out: Stability; procedure, shortened: as §1
[11] = molecular target: T2, UGT; assay: Microsomal stability in human liver microsomes assessed as UGT-mediated metabolism by measuring compound remaining at 5 uM and measured for 60 mins in presence of UDPGA by UPLC-MS/MS analysis (reference value: 100%); format: ADME; details: read-out: Stability; procedure, shortened: as §1
[12] = test system: Klebsiella pneumoniae; assay: Antibacterial activity against Klebsiella pneumoniae ATCC 13883 incubated for 24 hrs by resazurin dye based fluorimetric assay; format: functional, organism-based; details: ATCC 13883, 24 h; procedure, shortened: as §3
[13] = test system: Mycobacterium marinum; assay: Antimycobacterial activity against Mycobacterium marinum NCTC 2275 by resazurin dye based fluorimetric assay; format: functional, organism-based; procedure, shortened: as §2
[14] = test system: Mycobacterium tuberculosis; assay: Antibacterial activity against Mycobacterium tuberculosis H37Ra ATCC 25177 incubated for 7 days by resazurin dye based fluorimetric assay; format: functional, organism-based; details: H37Ra ATCC 25177, 168 h; procedure, shortened: as §3
[15] = molecular target: T2, UGT; assay: Microsomal stability in human liver microsomes assessed as UGT-mediated metabolism by measuring compound remaining at 5 uM and measured for 15 mins in presence of UDPGA by UPLC-MS/MS analysis (reference value: 100%); format: ADME; details: read-out: Stability; procedure, shortened: as §1
[16] = test system: Escherichia coli; assay: Antibacterial activity against Escherichia coli ATCC 8739 incubated for 24 hrs by resazurin dye based fluorimetric assay; format: functional, organism-based; details: ATCC 8739, ATCC 8739, 24 h; procedure, shortened: as §3
[17] = test system: UGT; assay: Microsomal stability in mouse liver microsomes assessed as UGT-mediated metabolism by measuring compound remaining at 5 uM and measured for 60 mins in presence of UDPGA by UPLC-MS/MS analysis (reference value: 100%); format: ADME; details: read-out: Stability; procedure, shortened: as §1
[18] = test system: Staphylococcus aureus; assay: Antibacterial activity against Staphylococcus aureus ATCC 6538 incubated for 24 hrs by resazurin dye based fluorimetric assay; format: functional, organism-based; details: ATCC 6538, 24 h; procedure, shortened: as §3
[19] = test system: CYP450; assay: Microsomal stability in mouse liver microsomes assessed as CYP450-mediated metabolism by measuring compound remaining at 5 uM and measured for 60 mins in presence of NADPH by UPLC-MS/MS analysis (reference value: 100%); format: ADME; details: read-out: Stability; procedure, shortened: as §1
[20] = test system: Enterococcus faecium; assay: Antibacterial activity against Enterococcus faecium ATCC 19434 incubated for 24 hrs by resazurin dye based fluorimetric assay; format: functional, organism-based; details: ATCC 19434, 24 h; procedure, shortened: as §3
[21] = test system: Streptococcus pneumoniae; assay: Antibacterial activity against Streptococcus pneumoniae ATCC BAA-334 incubated for 24 hrs by resazurin dye based fluorimetric assay; format: functional, organism-based; details: ATCC BAA-334, 24 h; procedure, shortened: as §3
[22] = test system: CYP450; assay: Microsomal stability in mouse liver microsomes assessed as CYP450-mediated metabolism by measuring compound remaining at 5 uM and measured for 30 mins in presence of NADPH by UPLC-MS/MS analysis (reference value: 100%); format: ADME; details: read-out: Stability; procedure, shortened: as §1
[23] = test system: UGT; assay: Microsomal stability in mouse liver microsomes assessed as UGT-mediated metabolism by measuring compound remaining at 5 uM and measured for 15 mins in presence of UDPGA by UPLC-MS/MS analysis (reference value: 100%); format: ADME; details: read-out: Stability; procedure, shortened: as §1
[24] = Selectivity index, ratio of […] for cytotoxicity against mouse J774A.1 cells; format: toxicity, cell-based; details: read-out: Selectivity Index

Compound	CC50 at 24 h [1]	remaining at 1 h, 5 µM [2]	IC50 [3]	MIC90 [3]	IC50 [4]	remaining at 0.5 h, 5 µM [5]	remaining at 0.25 h, 5 µM [6]	remaining at 0.25 h, 5 µM [7]	IC50 [8]	remaining at 0.5 h, 5 µM [9]	remaining at 0.5 h, 5 µM [10]	remaining at 1 h, 5 µM [11]	IC50 [12]	IC50 [13]	IC50 [14]	remaining at 0.25 h, 5 µM [15]	IC50 [16]	IC50 [18]	IC50 [20]	IC50 [21]	also measured
O=C1C2=C(C(=O)c3c1cnc1cc(F)ccc31)C1CCC2C1 (configuration not stated)	35.2 µM	100%	1.8 µM	10.2 µM (≈ 3 µg/mL)	0.43 µM	88%	100%	100%	> 64 µM	76%	100%	60%	> 64 µM	3.22 µM	1 to 2 µM	79%	> 64 µM	> 64 µM	> 64 µM	32 to 64 µM	remaining at 1 h, 5 µM [17]: 73%; remaining at 1 h, 5 µM [19]: 100%; remaining at 0.5 h, 5 µM [22]: 100%; remaining at 0.25 h, 5 µM [23]: 89%; selectivity ratio [24]: 3.44
O=C1C2=C(C(=O)c3c1cnc1cc(C(F)(F)F)ccc31)C1CCC2C1 (configuration not stated)	122 µM	100%	3.05 µM	7.95 µM (≈ 2.73 µg/mL)	3.24 µM	70%	100%	100%	> 64 µM	63%	100%	63%	> 64 µM	9 µM	2 to 4 µM	71%	> 64 µM	> 64 µM	> 64 µM	32 to 64 µM	remaining at 1 h, 5 µM [17]: 51%; remaining at 1 h, 5 µM [19]: 100%; remaining at 0.5 h, 5 µM [22]: 100%; remaining at 0.25 h, 5 µM [23]: 62%; selectivity ratio [24]: 15.4
CCn1cc(C(=O)O)c(=O)c2cc(F)c(N3CCNCC3)cc21 [NORFLOXACIN]	–	–	–	–	–	–	–	–	> 0.5 µM	–	–	–	–	–	–	–	> 0.25 µM	–	–	–	–
O=C(O)c1cn(C2CC2)c2cc(N3CCNCC3)c(F)cc2c1=O [CIPROFLOXACIN]	–	–	–	–	–	–	–	–	–	–	–	–	< 0.25 µM	–	–	–	–	–	–	–	–
O=C(O)Cc1ccccc1Nc1c(Cl)cccc1Cl [DICLOFENAC]	–	5%	–	–	–	–	45%	–	–	16%	23%	13%	–	–	–	22%	–	–	–	–	–
C[C@H]1c2cccc(O)c2C(=O)C2=C(O)[C@]3(O)C(=O)C(C(N)=O)=C(O)[C@@H](N(C)C)[C@@H]3[C@@H](O)[C@@H]21 [DOXYCYCLINE]	–	–	–	–	–	–	–	–	–	–	–	–	–	–	–	–	–	< 0.25 µM	–	> 0.25 µM	–
CN[C@H](CC(C)C)C(=O)N[C@H]1C(=O)N[C@@H](CC(N)=O)C(=O)N[C@H]2C(=O)N[C@H]3C(=O)N[C@H](C(=O)N[C@H](C(=O)O)c4cc(O)cc(O)c4-c4cc3ccc4O)[C@H](O)c3ccc(c(Cl)c3)Oc3cc2cc(c3O[C@@H]2O[C@H](CO)[C@@H](O)[C@H](O)[C@H]2O[C@H]2C[C@](C)(N)[C@H](O)[C@H](C)O2)Oc2ccc(cc2Cl)[C@H]1O [VANCOMYCIN]	–	–	–	–	–	–	–	–	–	–	–	–	–	–	–	–	–	–	> 0.5 µM	–	–
NNC(=O)c1ccncc1 [ISONIAZID]	–	–	0.11 µM	0.31 µM (≈ 0.0425 µg/mL)	–	–	–	–	–	–	–	–	–	–	< 0.25 µM	–	–	–	–	–	–
O=C1C2=C(C(=O)c3c1cnc1ccc(C(F)(F)F)cc31)C1CCC2C1 (configuration not stated)	108 µM	100%	2.51 µM	9.23 µM (≈ 3.17 µg/mL)	8.51 µM	81%	100%	100%	> 64 µM	74%	100%	69%	> 64 µM	45.5 µM	2 to 4 µM	100%	> 64 µM	> 64 µM	> 64 µM	> 64 µM	remaining at 1 h, 5 µM [17]: 78%; remaining at 1 h, 5 µM [19]: 100%; remaining at 0.5 h, 5 µM [22]: 100%; remaining at 0.25 h, 5 µM [23]: 87%; selectivity ratio [24]: 11.8
COc1c(N2C[C@@H]3CCCN[C@@H]3C2)c(F)cc2c(=O)c(C(=O)O)cn(C3CC3)c12 [MOXIFLOXACIN]	–	–	–	–	0.19 µM	–	–	–	–	–	–	–	–	0.14 µM	–	–	–	–	–	–	–
O=C1C2=C(C(=O)c3c1cnc1ccc(F)cc31)C1CCC2C1 (configuration not stated)	> 128 µM	100%	6.93 µM	57.3 µM (≈ 16.8 µg/mL)	0.24 µM	92%	100%	100%	> 64 µM	79%	100%	64%	> 64 µM	5.04 µM	4 to 8 µM	92%	> 64 µM	> 64 µM	> 64 µM	32 to 64 µM	remaining at 1 h, 5 µM [17]: 72%; remaining at 1 h, 5 µM [19]: 100%; remaining at 0.5 h, 5 µM [22]: 100%; remaining at 0.25 h, 5 µM [23]: 96%
CC/C(=C(\c1ccccc1)c1ccc(OCCN(C)C)cc1)c1ccccc1 [TAMOXIFEN]	11.1 µM	–	–	–	–	–	–	–	–	–	–	–	–	–	–	–	–	–	–	–	–
